Only some compounds are listed: those with a hit (about 2.2% of all), similar ones and a draw of the others.
LMPTP inh: LMPTP (human) inhibition; 360,000 tested, 0.22% active; recombinant LMPTP-A, OMFP fluorogenic substrate, fluorescence intensity; inhibition, % at 20 µM;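 active = compounds that cut the enzyme signal by at least half of the control window in the single-dose screen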;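 note: plate controls were DMSO wells with enzyme plus substrate for no effect and substrate without enzyme for full effect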
Target sequence (P24666 whole entry, looked up): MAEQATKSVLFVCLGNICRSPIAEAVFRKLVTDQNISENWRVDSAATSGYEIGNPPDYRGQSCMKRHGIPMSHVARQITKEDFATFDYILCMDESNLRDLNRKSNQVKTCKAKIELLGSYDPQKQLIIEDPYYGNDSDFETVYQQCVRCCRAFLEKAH
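Assay system: LMPTP-A phosphatase enzyme | Input: 0.625 nM enzyme | Also added: Fluorogenic phosphatase substrate OMFP at 400 µM final | Compound dosing: One test concentration per compound, 20 µM, with 3% DMSO overall | Schedule: 50 min enzyme reaction at room temperature, protected from light | Signal: Fluorescence intensity | Benchmarks: no-enzyme and uninhibited controls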
DNMT1 inh: inhibitors of human DNMT1; P26358; DNMT1 molecular beacon, Hinp1I cleavage, fluorescence; inhibition (reported as % activation of signal), % at 10 µM; 360,000 tested, 0.83% active; AID 588458; in the data active = inhibition above about 50%
STEP inh: inhibitors of human striatal-enriched phosphatase STEP; P54829; recombinant STEP, OMFP fluorogenic substrate, fluorescence; inhibition, % at 20 µM; 360,000 tested, 0.25% active; AID 588621;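 active = inhibition at 20 µM, scaled per plate between control wells, above about 37%, limit read from the data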;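 note: 0% = DMSO with enzyme and substrate and 100% = substrate only without enzyme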
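material = STEP tyrosine phosphatase | reagent = fluorogenic phosphatase substrate OMFP at 25 µM final | doses = single compound dose of 20 µM, 1% DMSO final | schedule = 20 min reaction, room temperature, in the dark | measured by = fluorescence, 480/540 nm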
GRK2 aptamer HTS: inhibitors of human GRK2 displacing RNA aptamer; P25098; bead flow cytometry, FAM-aptamer displacement from GRK2; inhibition of aptamer binding, % at 10 µM; 330,000 tested, 0.59% active; AID 488847;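 active = inhibition of aptamer binding above 40%, roughly 3 SD of noise, on plates passing a quality check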;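 note: median bead fluorescence of bound FAM aptamer so fluorescent compounds give negative values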
Scp-1 inhibitor: inhibitors of human Scp-1 phosphatase | 340,000 tested, 0.88% active | inhibition, % at 20 µM | Recombinant Scp1, phosphopeptide, malachite green phosphate absorbance | AID 493091 | Q9GZU7;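 active = inhibition above about 50% at 20 µM, limit read from the data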;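 note: plate controls were DMSO wells with enzyme for no effect and wells lacking enzyme for full effect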
Target sequence (Q9GZU7 76-261 limits assumed): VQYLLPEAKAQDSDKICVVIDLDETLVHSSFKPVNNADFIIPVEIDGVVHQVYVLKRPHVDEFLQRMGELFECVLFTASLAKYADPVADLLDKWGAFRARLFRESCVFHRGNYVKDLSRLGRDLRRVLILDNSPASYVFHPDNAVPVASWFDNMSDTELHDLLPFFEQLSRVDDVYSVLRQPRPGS
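Material – SCP-1 phosphatase catalytic domain, residues 76-261 · Buffer or medium – Acidic Tris acetate buffer with magnesium and detergent · Also added – Phospho 17-mer peptide substrate · Compound – single 20 µM dose, 1% DMSO · Times – 45 min room-temperature reaction, 5 min colour, 30 min stabiliser · Technique – Phosphate-binding colour reagent, absorbance read at 630 nm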
SUMO1 PPI mod: SUMO1-SIM interaction modulation; inhibition, % at 20 µM; AID 602429; 360,000 tested, 0.33% active; SUMO1 binding to a labelled peptide, TR-FRET, 1 h; P63165; in the data active = inhibition above about 37%
Target sequence (P63165 whole entry, looked up): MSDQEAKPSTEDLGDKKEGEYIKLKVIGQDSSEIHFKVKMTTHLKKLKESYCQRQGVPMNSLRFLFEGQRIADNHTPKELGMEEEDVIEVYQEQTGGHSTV
DNMT1 inh conf: DNMT1 inhibition confirmation, single concentration; DNMT1 molecular beacon HinP1I cleavage, fluorescence; 2,300 tested, 8% active; inhibition, % at 10 µM; shares compounds with DNMT1 inh; AID 602385;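 active = average inhibition of at least 30% in the single-concentration confirmation test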
Beacon interf: shows spectral interference in the DNMT1 beacon assay | activation (fluorescence interference), % at 10 µM | shares compounds with DNMT1 inh | 2,300 tested, 1% active | DNMT1 molecular beacon spectral interference counterscreen, fluorescence 485/520;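 active = activation of at least 30% at 10 µM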;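 note: DNMT1 catalytic domain with a HinP1I cleavage step and a FAM/dabcyl DNA beacon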
Active calls of the source: *; · = not tested or not shown.

SMILES	LMPTP inh	DNMT1 inh	STEP inh	GRK2 aptamer HTS	Scp-1 inhibitor	SUMO1 PPI mod	DNMT1 inh conf	Beacon interf
O=C(c1ccc(Cl)c(Cl)c1)N1CCC(=O)N([C@H](COCc2cccc(C(F)(F)F)c2)Cc2ccccc2)CC1	9	·	·	·	·	2	·	·
CCCCCCn1c(=O)[nH]c2nc3cc(N)c(C)cc3nc2c1=O	-11	63*	-199	·	-3	-24	74*	118*
COc1ccc2c(c1OC)C(=O)N1c3ccccc3N=C(c3ccc([N+](=O)[O-])cc3)CC21 (stereo not drawn)	0	62*	0	0	-4	-25	0	-2
Cc1nn(Cc2ccc(Cl)c(Cl)c2)c(C)c1NC(=O)c1cc(-c2ccc3c(c2)OCO3)on1	4	76*	1	0	3	0	3	-2
CCC(=O)N1CCCC(C)(C(=O)Nc2ccc3scnc3c2)C1 (stereo not drawn)	0	-3	0	·	·	1	·	·
O=C(c1cccc(C(F)(F)F)c1)N1CCOc2ccccc21	0	54*	0	0	-3	0	5	7
O=C(C1=C(O)C(=O)N(Cc2ccco2)C1c1cccc(O)c1)c1ccco1 (stereo not drawn)	0	81*	4	0	-2	0	1	1
CCc1nc2ccc(C(=O)NC3CCN(Cc4ccccc4)CC3)cn2c1N(C)Cc1cc2ccccc2s1	10	-22	1	·	·	-10	·	·
O=C(c1ccccc1)n1c2ccccc2c(=O)n1-c1ccccc1CCl	-1	5	1	·	·	3	·	·
Cc1cc(Cl)ccc1OCC(=O)Nc1cccc(S(=O)(=O)NC2=NCCCCC2)c1	1	95*	-2	2	2	7	3	2
COc1cc(C2c3c(-c4cc(Cl)c(C)cc4O)n[nH]c3C(=O)N2Cc2cccnc2)ccc1O (stereo not drawn)	4	-7	0	1	-12	11	·	·
O=C1NC[C@H](CCCCN2C[C@H](Cc3ccc(O)cc3)N(CC3CCCCC3)C(=O)C2=O)N(CC2CCCCC2)C1=O	0	·	·	·	·	-3	·	·
COCCCNc1nc2cc(OC)c(OC)cc2c2nc(-c3ccccc3)nn12	2	-8	2	0	-7	7	·	·
CCCCN1C(=O)/C(=C/C=C2/CC(C)(C)CN2C)SC1=S	17	76*	-33	1	5	-142	81*	85*
Cc1ccc(/C=C/C(=O)NCc2ccco2)o1	·	·	·	19	·	·	·	·
CCn1c(C)cc(C(=O)CSc2nnc(C3CC3)n2C2CC2)c1C	1	-1	-4	·	·	-3	·	·
O=C(Nc1ccc(F)cc1)C(c1cccc(F)c1)N1CCN(Cc2c(F)cccc2Cl)CC1 (stereo not drawn)	3	·	·	·	·	-2	·	·
CCOCCCNC(=O)c1ccccc1SCC	0	52*	2	4	3	4	3	7
Cc1ccc2nc(NC(=O)C3CCN(S(=O)(=O)c4cc([N+](=O)[O-])ccc4Cl)CC3)sc2c1	4	60*	0	11	64*	3	2	-3
C[C@@H](NC(=O)c1ncn2c1c(=O)[nH]c1cccnc12)c1ccccc1	2	5	0	·	·	15	·	·
Cn1nc([N+](=O)[O-])c2c(-c3nc4ccccc4s3)c(N)n(C3CCCCC3)c2c1=O	3	62*	10	0	6	-8	1	5
COc1ccc(/C=N/Nc2ccc([N+](=O)[O-])cc2S(=O)(=O)N2CCN(C)CC2)cc1	-1	56*	-15	0	2	6	1	6
O=C1NC(=S)SC1=Cc1ccccn1	0	-3	1	·	·	-12	·	·
CS(=O)(=O)Nc1ccc(C(=O)NC2CCCC2)cc1	-1	80*	0	0	-21	-1	1	3
